Source: article PMC3747510 (Scientific Reports, 2013)
Where a chain is given by its changes, count along the chain named.

Legend:
SpLeuRS D344A = target: T1, SpLeuRS D344A (Streptococcus pneumoniae serotype 4, UniProt Q97SS0, D344A); test: Aminoacylation by SpLeuRS D344A mutant; assay type: biochemical; details: 50 μM ZCL039
T1 sequence (Q97SS0 1-833 D344A): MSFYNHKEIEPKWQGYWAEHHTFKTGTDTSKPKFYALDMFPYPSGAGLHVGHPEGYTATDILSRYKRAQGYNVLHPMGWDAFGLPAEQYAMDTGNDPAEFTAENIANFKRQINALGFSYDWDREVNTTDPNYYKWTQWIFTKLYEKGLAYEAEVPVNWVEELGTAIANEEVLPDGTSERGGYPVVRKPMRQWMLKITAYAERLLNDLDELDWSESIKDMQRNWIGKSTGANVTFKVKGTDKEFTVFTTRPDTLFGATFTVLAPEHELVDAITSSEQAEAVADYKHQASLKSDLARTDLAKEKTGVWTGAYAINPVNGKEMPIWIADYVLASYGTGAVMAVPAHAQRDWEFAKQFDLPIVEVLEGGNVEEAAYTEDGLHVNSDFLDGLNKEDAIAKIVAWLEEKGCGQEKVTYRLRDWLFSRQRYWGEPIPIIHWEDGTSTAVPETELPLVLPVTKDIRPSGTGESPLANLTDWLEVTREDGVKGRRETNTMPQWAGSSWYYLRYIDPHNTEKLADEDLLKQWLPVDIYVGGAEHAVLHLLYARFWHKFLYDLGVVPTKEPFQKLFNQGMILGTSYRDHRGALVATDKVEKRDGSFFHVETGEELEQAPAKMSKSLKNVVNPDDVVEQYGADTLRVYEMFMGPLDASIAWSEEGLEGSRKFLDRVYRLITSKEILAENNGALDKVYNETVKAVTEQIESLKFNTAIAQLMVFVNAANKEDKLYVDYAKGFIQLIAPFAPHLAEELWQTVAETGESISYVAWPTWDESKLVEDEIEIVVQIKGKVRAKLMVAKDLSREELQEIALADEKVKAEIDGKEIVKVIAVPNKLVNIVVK
How it was run: (§1)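 Aminoacylation at 37°C, started with 4 mM ATP. Point mutants were made by site-directed mutagenesis. The MmLinker chimera has CP1 Lys226–Thr411 replaced by a nonapeptide. Means of three independent experiments.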

SpLeuRS C399S = target: T2, SpLeuRS C399S (Streptococcus pneumoniae serotype 4, UniProt Q97SS0, W399S); test: Aminoacylation and deacylation by SpLeuRS C399S mutant; assay type: biochemical; details: 50 μM ZCL039
T2 sequence (Q97SS0 1-833 W399S): T1 sequence (Q97SS0 1-833 D344A) with A344D, W399S

SpLeuRS-MmLinker = test: Aminoacylation by SpLeuRS-MmLinker chimeric mutant; assay type: biochemical, Streptococcus pneumoniae; details: 50 μM ZCL039
How it was run: as §1

yeast cytosolic LeuRS = target: T3, yeast cytosolic LeuRS (Saccharomyces cerevisiae, UniProt P26637); test: Aminoacylation by yeast cytosolic LeuRS; assay type: biochemical; details: 100 μM ZCL039
T3 sequence (P26637 1-1090): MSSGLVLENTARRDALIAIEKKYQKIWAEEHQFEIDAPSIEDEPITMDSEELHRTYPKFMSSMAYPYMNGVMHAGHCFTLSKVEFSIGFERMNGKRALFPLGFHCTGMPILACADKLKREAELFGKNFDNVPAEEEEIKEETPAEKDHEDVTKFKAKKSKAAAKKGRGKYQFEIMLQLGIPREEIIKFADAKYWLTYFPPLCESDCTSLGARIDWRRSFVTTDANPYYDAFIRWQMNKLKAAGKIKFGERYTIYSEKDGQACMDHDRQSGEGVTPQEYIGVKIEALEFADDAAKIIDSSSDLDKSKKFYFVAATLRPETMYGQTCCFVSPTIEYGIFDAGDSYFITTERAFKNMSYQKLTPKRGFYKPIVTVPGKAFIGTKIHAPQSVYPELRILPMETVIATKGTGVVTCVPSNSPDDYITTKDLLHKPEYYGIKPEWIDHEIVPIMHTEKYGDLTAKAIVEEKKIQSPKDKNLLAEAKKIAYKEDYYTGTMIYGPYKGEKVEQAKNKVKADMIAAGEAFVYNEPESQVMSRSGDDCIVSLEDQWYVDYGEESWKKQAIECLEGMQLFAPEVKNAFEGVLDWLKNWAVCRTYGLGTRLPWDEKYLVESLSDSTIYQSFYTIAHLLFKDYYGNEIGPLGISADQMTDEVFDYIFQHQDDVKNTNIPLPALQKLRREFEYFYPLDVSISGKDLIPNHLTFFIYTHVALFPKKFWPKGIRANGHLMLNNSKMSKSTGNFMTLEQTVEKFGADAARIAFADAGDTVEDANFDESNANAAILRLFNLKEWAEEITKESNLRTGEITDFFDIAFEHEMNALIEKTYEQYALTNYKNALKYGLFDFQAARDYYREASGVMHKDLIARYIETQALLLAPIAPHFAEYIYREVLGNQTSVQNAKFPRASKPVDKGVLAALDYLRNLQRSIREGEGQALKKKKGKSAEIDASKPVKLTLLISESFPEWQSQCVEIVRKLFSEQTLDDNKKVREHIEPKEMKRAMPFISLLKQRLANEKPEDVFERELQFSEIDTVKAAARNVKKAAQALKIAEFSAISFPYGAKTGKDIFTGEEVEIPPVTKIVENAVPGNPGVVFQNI

How did the “Effect of D344A mutation on sensitivity of SpLeuRS to ZCL039” value (SpLeuRS D344A) turn out when `OB1OCc2ccc(C(O)c3ccccc3)cc21` (stereo not shown) [ZCL039, [6-(1-phenyl-1-hydroxylmethyl)]-1,3-dihydro-1-hydroxy-2,1-benzoxaborole] was run?
The value was “reduced the sensitivity”.

What about the “Sensitivity of C399S mutant to ZCL039” value (SpLeuRS C399S) of the same compound?
The value was “comparable to the wild-type SpLeuRS”.

What about the “Effect on tRNA charging activity of SpLeuRS-MmLinker” value (SpLeuRS-MmLinker) of the same compound?
Its value is “not affected”.

What about the “Activity against yeast cytosolic LeuRS aminoacylation” value (yeast cytosolic LeuRS) of the same compound?
The value was “little effect”.
